Measured values from PubChem BioAssay.
Unmarked numbers belong to inactive results. The list shows a part of the results. Activity calls are given as the source filed them. Unless noted, the rule behind the calls is not given here.

Biological target: Caspase-3 (Homo sapiens) (UniProt P42574)
Experiment: caspase-3 protease inhibitors, confirmation, selectivity assay for SENP inhibitor project, biochemical, single concentration (AID 488918;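 active = mean inhibition above about 50%, limit read from the data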;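 note: plate controls were enzyme with DMSO for no effect and wells without caspase-3 for full effect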)
Conditions: purified caspase-3, Z-DEVD-aminoluciferin luminescence, 60 min; at 12.5 µM; active compounds read high

Caspase-3 (Homo sapiens), sequence (P42574 28-227 limits assumed): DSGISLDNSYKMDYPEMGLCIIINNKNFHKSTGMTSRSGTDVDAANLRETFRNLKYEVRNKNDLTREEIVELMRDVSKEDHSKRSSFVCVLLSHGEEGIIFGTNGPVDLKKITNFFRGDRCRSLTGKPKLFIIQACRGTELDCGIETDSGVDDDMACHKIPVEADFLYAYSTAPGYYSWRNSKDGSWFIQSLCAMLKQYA

SMILES | inhibition
O=[N+]([O-])c1ccc(C=Nc2ccc(Cl)cc2Cl)s1 | 7.4%
COc1cccc2sc(Nc3nc(C)c(C(C)=O)s3)nc12 | 56.6% (active)
COc1ccccc1N=Cc1c(O)c2ccccc2oc1=O | 19.3%

System: not listed separately
Experiment: luciferase luminescence interference by compounds, confirmation, artefact control for SENP inhibitor project, biochemical, single concentration, SENP8 reaction pre-completed (AID 488919;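 active = mean inhibition above about 50% when retested at one dose, limit read from the data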;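 note: plate controls were DMSO wells with completed reaction for no effect and substrate without enzyme for full effect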)
Conditions: Pre-incubated SENP8/Z-RLRGG-aminoluciferin, at 12.5 µM, active compounds read high

SMILES | inhibition
O=[N+]([O-])c1ccc(C=Nc2ccc(Cl)cc2Cl)s1 | 8.1%
COc1cccc2sc(Nc3nc(C)c(C(C)=O)s3)nc12 | 72.3% (active)
COc1ccccc1N=Cc1c(O)c2ccccc2oc1=O | 27.7%

Biological target: Protein Mdm4 (Homo sapiens) + E3 ubiquitin-protein ligase Mdm2 (Homo sapiens) (UniProt O15151+Q00987)
Experiment: retested Mdm2-MdmX interaction blockers, confirmation, cell-based, luminescence, single concentration, set 2 (AID 504601;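 active = mean inhibition of the luminescence signal across two replicates at or above 26 percent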)
Conditions: SaOS-2 split-luciferase Mdm2/MdmX complementation, at 8 µM, active compounds read high

Protein Mdm4 (Homo sapiens) + E3 ubiquitin-protein ligase Mdm2 (Homo sapiens), sequence (O15151 whole entry, looked up): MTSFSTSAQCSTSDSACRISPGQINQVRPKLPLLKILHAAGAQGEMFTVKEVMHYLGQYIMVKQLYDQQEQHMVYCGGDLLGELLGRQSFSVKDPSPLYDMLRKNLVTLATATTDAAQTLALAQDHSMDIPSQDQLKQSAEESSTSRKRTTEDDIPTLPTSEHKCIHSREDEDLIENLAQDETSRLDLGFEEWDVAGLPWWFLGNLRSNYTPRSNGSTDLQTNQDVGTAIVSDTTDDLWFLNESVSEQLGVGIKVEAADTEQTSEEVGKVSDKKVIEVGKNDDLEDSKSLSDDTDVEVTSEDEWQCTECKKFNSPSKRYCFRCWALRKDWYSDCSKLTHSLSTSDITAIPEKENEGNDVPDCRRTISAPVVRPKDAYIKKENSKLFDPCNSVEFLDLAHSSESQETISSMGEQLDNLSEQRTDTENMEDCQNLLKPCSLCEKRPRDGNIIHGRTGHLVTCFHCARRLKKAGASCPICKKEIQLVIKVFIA
Protein Mdm4 (Homo sapiens) + E3 ubiquitin-protein ligase Mdm2 (Homo sapiens), sequence (Q00987 whole entry, looked up): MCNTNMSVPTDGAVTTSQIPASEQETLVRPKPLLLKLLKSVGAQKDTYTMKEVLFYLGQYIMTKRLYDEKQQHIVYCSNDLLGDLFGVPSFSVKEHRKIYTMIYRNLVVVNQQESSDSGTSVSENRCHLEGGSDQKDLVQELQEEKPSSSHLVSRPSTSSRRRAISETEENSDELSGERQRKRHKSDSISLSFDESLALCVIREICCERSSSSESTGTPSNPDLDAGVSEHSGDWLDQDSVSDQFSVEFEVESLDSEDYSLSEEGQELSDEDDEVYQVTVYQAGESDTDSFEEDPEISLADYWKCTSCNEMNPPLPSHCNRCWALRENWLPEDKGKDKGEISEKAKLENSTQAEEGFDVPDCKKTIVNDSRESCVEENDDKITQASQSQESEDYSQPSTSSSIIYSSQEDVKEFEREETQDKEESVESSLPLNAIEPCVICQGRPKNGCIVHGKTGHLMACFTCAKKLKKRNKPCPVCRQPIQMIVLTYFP

SMILES | inhibition
Cc1cccc(CS(=O)(=O)c2ncc(Cl)c(C(=O)Nc3ccc(F)cc3)n2)c1 | 103% (active)
COc1ccc2c(c1OC)C(=O)OC2Nc1nc(-c2ccccc2)cs1 (stereo unspecified) | 103% (active)
CSc1nnc(NC(=O)c2nc(S(=O)(=O)Cc3ccc(C)cc3)ncc2Cl)s1 | 100% (active)
N#Cc1cccc(NC(=O)COC(=O)c2ccccc2C(=O)c2ccc(Cl)c([N+](=O)[O-])c2)c1 | 103% (active)
CSc1nc(-c2ccccc2)nc(C(Cl)Cl)n1 | 97.7% (active)

System: not listed separately
Experiment: inhibition of Brca1/Bard1 split-luciferase complementation, confirmation, counter-screen for Mdm2/MdmX interaction inhibitor project, luminescence, single concentration (AID 504668)
Conditions: Brca1/Bard1 bimolecular luciferase complementation counterscreen, at 8 µM, active compounds read high

SMILES | inhibition
CC1(C)CCSC(/C=C/c2ccccc2)=N1 | 30.5% (active)
CC(C)(C)Nc1nc(-c2ccccn2)nc2ccccc12 | 23.3% (active)
OCCNc1nc(Nc2ccc(Cl)c(Cl)c2)nc2ccccc12 | 24.3% (active)
COc1ccc(-c2cc(C(F)(F)F)nc(S(C)(=O)=O)n2)cc1OC | 24.3% (active)
Oc1c(CN2CCN(c3ccc(F)cc3)CC2)cc(Cl)c2cccnc12 | 25.7% (active)
Nc1nc(CC(=O)CSc2ccc(Cl)cc2)nc(Nc2ccc(F)cc2)n1 | 29.2% (active)

System: not listed separately
Experiment: inhibitors of PAF-induced NF-kB signaling, retest, confirmation, cell-based, GFP fluorescence, single concentration (AID 602472; in the data active = inhibition above about 40%;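 note: stimulus PAF is a Pseudomonas aeruginosa filtrate and not platelet activating factor; plate controls were DMSO wells with stimulus for no effect and unstimulated DMSO wells for full effect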)
Conditions: KKLEB CF airway cells, overnight, at 5 µM, active compounds read high
Outline: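 Assay system: KKLEB immortalized cystic fibrosis airway epithelial cells with NFkB-GFP reporter. Buffer or medium: medium with 2% FBS for cells, serum-free medium for stimulus. Dosing: 5 µM single dose. Times: 2 h compound pretreatment at 37 °C, overnight PAF exposure. Measured by: GFP fluorescence of NFkB reporter.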

SMILES | inhibition
CC1(C)CCSC(/C=C/c2ccccc2)=N1 | -24.9%
Cc1cccc(CS(=O)(=O)c2ncc(Cl)c(C(=O)Nc3ccc(F)cc3)n2)c1 | 44% (active)
COc1ccc2c(c1OC)C(=O)OC2Nc1nc(-c2ccccc2)cs1 (stereo unspecified) | 106% (active)
OCCNc1nc(Nc2ccc(Cl)c(Cl)c2)nc2ccccc12 | 81.5% (active)
N#Cc1cccc(NC(=O)COC(=O)c2ccccc2C(=O)c2ccc(Cl)c([N+](=O)[O-])c2)c1 | 108% (active)

System: not listed separately
Experiment: HIF-2a reporter inhibitor retest, confirmation, luminescence, 786-0 RCC cells (AID 651580;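 active = mean inhibition across four replicates of at least 40 percent at the single tested concentration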)
Conditions: HIF-2a luciferase reporter luminescence, overnight, at 18.8 µM, active compounds read high

SMILES | inhibition
Cc1cccc(CS(=O)(=O)c2ncc(Cl)c(C(=O)Nc3ccc(F)cc3)n2)c1 | 99.3% (active)
COc1ccc2c(c1OC)C(=O)OC2Nc1nc(-c2ccccc2)cs1 (stereo unspecified) | 26%
N#Cc1cccc(NC(=O)COC(=O)c2ccccc2C(=O)c2ccc(Cl)c([N+](=O)[O-])c2)c1 | 55.9% (active)
CSc1nc(-c2ccccc2)nc(C(Cl)Cl)n1 | 59.7% (active)
